From publication PMC7616001 (Journal of medicinal chemistry, 2022)

How the values were obtained:
[1] = Reversible aquation and anation by 1H NMR; format: physicochemical; conditions: DMSO/D2O without NaCl, within 10 min
Summary of the method: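 1H NMR in DMSO/D2O. At 10 min, 666 mM NaCl in D2O added to give 100 mM NaCl in DMSO/D2O (85:15 v/v). Spectra recorded at regular intervals up to 60 min.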

[2] = tested on: RIP1 and RIP3 in HeLa cells; assay: Western blot of necroptosis marker proteins; format: cell-based, human; conditions: 24 h
Summary of the method: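 Western blot for RIP1/RIP3: about 2 × 10^6 HeLa cells at 80–90% confluency were given test compound (10, 20, 40 μM) for 24 h, with shikonin as a reference necroptosis inducer. Cells were lysed in RIPA with protease inhibitors and run on 10/12% SDS-PAGE, then transferred to PVDF. Membranes were blocked in 2% milk, probed with primary antibody (1:1000, overnight, 4 °C), then with HRP secondary antibody (0.75:1000).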

[3] = tested on: HeLa; assay: 72 h crystal violet; format: cell-based, human
Summary of the method: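 Seeding and dosing as for MTT: 3 × 10^3 cells/well, overnight, final DMSO ≤0.1%, 72 h exposure. Wells washed with PBS and fixed in 4% paraformaldehyde for 15 min. Crystal violet stained, dried, dissolved in 96% ethanol and A570 read. IC50 derived from dose–response curves.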

[4] = tested on: PARP, p53, cleaved caspase 3 in HeLa cells; assay: Western blot of apoptosis-related marker proteins; format: cell-based, human; conditions: 24 h
Summary of the method: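 ~2 million HeLa per 60 mm dish, grown to 80–90% confluency, treated 24 h at 10, 20 or 40 μM. Lysed in RIPA buffer with protease inhibitors. Membranes blocked with 2% skim milk in 0.1% Tween 20 for 30 min. Primary antibody 1:1000 overnight at 4 °C; HRP secondary antibody.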

[5] = Stability in RPMI-1640 cell culture medium by UPLC; format: physicochemical
Summary of the method: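 Test compound incubated in RPMI‑1640 and monitored by UPLC. Run twice, each with three replicates.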

[6] = tested on: HeLa cells; assay: Intracellular distribution between nucleus and cytoplasm, ICP-MS; format: cell-based, human; conditions: 10 μM, 24 h exposure
Summary of the method: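 5 × 10^6 HeLa per 100 mm plate, grown overnight. Exposed 24 h to 10 μM test compound, with 10 μM cisplatin as comparator. PBS‑washed, trypsinised, counted. Nuclear and cytoplasmic fractions isolated with a commercial kit. Protein measured by BCA assay, metal by ICP‑MS. Three experiments of ≥3 replicates.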

[7] = tested on: HeLa cells; assay: Annexin-V/PI dual staining flow cytometry; format: cell-based, human; conditions: 24 h
[8] = tested on: ROS level in HeLa cells; assay: H2DCF-DA intracellular ROS assay; format: cell-based, human; conditions: 10 μM, 1-8 h
Summary of the method: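 HeLa plated at 10 × 10^3 per well, grown overnight, then exposed to 10 μM test compound for 1, 2, 4 or 8 h. Washed with PBS and loaded with 10 μM H2DCF‑DA for 30 min. Washed again, phenol red‑free DMEM added, fluorescence read immediately. Three biological replicates.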

[9] = Octanol-water partition coefficient, shake-flask method; format: physicochemical; conditions: 100 mM NaCl, 37 °C, Ru by ICP-MS
Summary of the method: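 Shake‑flask partition. Octanol‑saturated water and water‑saturated octanol prepared beforehand by shaking a 1:1 octanol/water mixture for 24 h, then separating the layers.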

[10] = tested on: zebrafish sub-intestinal venous plexus (SIVP) angiogenesis; assay: Zebrafish SIVP angiogenesis model; format: in vivo, zebrafish (Danio rerio); conditions: 20/30/40 μM from 26 hpf, imaged at 72 hpf
Summary of the method: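 Test compound stock 5 mM in DMSO, diluted in E3 to final 20, 30 or 40 μM; DMSO vehicle at 10 μL/mL E3. Four 26 hpf Tg(etv2:EGFP) embryos per 1 mL. Raised to 72 hpf at 28 °C for confocal analysis of the sub‑intestinal venous plexus.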

[11] = tested on: mitochondrial Ca^2+ level in HeLa cells; assay: Mitochondrial Ca2+ level, Rhod-2 AM imaging; format: cell-based, human; conditions: 20 μM
[12] = tested on: HO• radicals in HeLa cells; assay: Flow cytometric quantification of hydroxyl radicals with HPF probe; format: cell-based, human; conditions: 10 μM, 4 h
Summary of the method: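 HeLa seeded at 0.75 × 10^6 cells per six‑well plate well, grown overnight, then treated 4 h at 10 μM. Cells trypsinised, washed with ice‑cold PBS and spun at 1200 rpm, 5 min, 4 °C. Probe‑stained cells analysed by flow cytometry, approximately 20,000 cells per sample.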

[13] = tested on: mitochondria of HeLa cells; assay: Mitochondrial morphology, confocal imaging of mito-GFP HeLa cells; format: cell-based, human; conditions: 1/2 × IC50/24h (20 μM)
[14] = tested on: A2780cis; assay: MTT assay, 72 h continuous exposure, cisplatin-resistant A2780Cis cells; format: cell-based, human
Summary of the method: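 Ovarian lines grown in RPMI with 10% FBS and 1% penicillin/streptomycin; A2780Cis kept on 2 μM cisplatin 3 days each week. HeLa grown in DMEM with the same supplements. 3 × 10^3 cells/well, overnight, then serial dilutions of DMSO stocks (final DMSO ≤0.1%); cisplatin stock in PBS. 72 h continuous exposure, MTT 0.5 mg/mL 3 h, formazan in DMSO, A570 normalised to untreated. IC50 from curves; ≥3 independent experiments.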

Cc1ccc(C(C)C)cc1.O=C(C=C([O-])C(F)(F)F)[c-]1cccc1.[Cl-].[Fe+2].[Ru+2].c1cc[cH-]c1 [Compound 1, [(η^6-p-cymene)Ru(1,1,1-trifluoro-4-oxo-4-ferrocenyl-but-2-en-2-olate)Cl]]
fraction aquated [1]: ~ 95% | expression level of RIP1 and RIP3 [2]: increased the expression level of RIP1 and RIP3 | IC50 from CV assay compared to IC50 from MTT assay ([3]; HeLa and A2780, 72 h): ~ 3 fold | IC50 ([3]; read-out: IC50 (CV assay) HeLa, 72 h CV assay): 4.4 ± 1.7 µM | apoptosis markers (PARP cleavage, p53, cleaved caspase 3) ([4]; cisplatin 10 μM, 1 at 1/4 × IC50 to IC50): none of these apoptosis markers were upregulated | PARP level ([4]; western blot): significant upregulation of PARP | intact compound remaining in RPMI-1640 with 10% FBS ([5]; after 24 h): ~45% | intact compound remaining in RPMI-1640 with 10% FBS ([5]; after 72 h): ~7% | decomposition in RPMI-1640 with 10% FBS ([5]; up to 8 h, 37 °C, UPLC): < 20% | metal content in nuclear fraction relative to cytoplasmic fraction [6]: ~ 2.5 times | AV^−/PI^+ cells (necrosis) ([7]; 10 μM): 9% | AV^−/PI^+ cells (necrosis) ([7]; 20 μM): 15.4% | intracellular ROS level (H2DCF-DA) [8]: significant increase in ROS | log P [9]: 1.1 ± 0.1 | effect on SIVP angiogenesis (SIVP area, number of compartments) [10]: dose-dependent antiangiogenic effects | increase in mitochondrial Ca^2+ level compared to untreated control [11]: ~ 5 fold | level of HO• radicals relative to untreated control [12]: ~ 7 fold | mitochondrial morphology [13]: rounded and punctate | RF (A2780) ([14]; RF = IC50 in A2780Cis/IC50 in A2780): 1.2 | IC50 ([14]; read-out: IC50 A2780cis, 72 h continuous exposure, MTT assay): 3.1 ± 0.1 µM
